Experimental data: ChEMBL document CHEMBL1781963, “Discovery of novel hepatoselective HMG-CoA reductase inhibitors for treating hypercholesterolemia: a bench-to-bedside case study on tissue selective drug distribution” (Bioorg Med Chem Lett, 2011)

Columns and labels:
[1] = test system: Syrian golden hamster; test: Inhibition of cholesterol synthesis in golden syrian hamster assessed as reduction of [14C]-cholesterol level at 10 mg/kg, po followed by 3 hrs after treated with 80 uCi, ip of [14C]-sodium acetate measured after 5 hrs by liquid scintillation counting relative to control; type: functional; conditions: Mesocricetus auratus
Procedure, shortened: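 Separate hamster groups dosed po at 10 mg/kg at t = 0 h. 14C sodium acetate ip at t = 3 h, blood 14C cholesterol at t = 5 h. Percent change vs untreated controls, n = 8/group.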

[2] = test system: L6; test: Selectivity ratio of IC50 for cholesterol synthesis in rat L6 cells to IC50 for cholesterol synthesis in rat hepatocytes
[3] = Lipophilicity, log D of the compound at pH 7.4 by shake flask method; type: physicochemical; conditions: buffer
Procedure, shortened: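 Log D at pH 7.4 by shake flask.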

[4] = test system: Syrian golden hamster; test: Inhibition of cholesterol synthesis in golden syrian hamster assessed as reduction of [14C]-cholesterol level at 10 mg/kg, po followed by 2 hrs after treated with 80 uCi, ip of [14C]-sodium acetate measured after 4 hrs by liquid scintillation counting relative to control; type: functional; conditions: Mesocricetus auratus
Procedure, shortened: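 Hamsters dosed po at 10 mg/kg at t = 0 h. Intraperitoneal 14C sodium acetate at t = 2 h, blood drawn at t = 4 h for 14C cholesterol. Percent inhibition vs untreated controls, n = 8/group.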

[5] = test system: L6; test: Inhibition of cholesterol synthesis in rat L6 cells assessed as reduction of [14C]-cholesterol level using [14C]-acetic acid preincubated for 3 hrs before addition of [14C]-acetic acid by scintillation counting; type: functional, cell-based
Procedure, shortened: (§1)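 Cholesterol synthesis inhibition measured in rat hepatocytes and rat myocyte cell line, giving IC50 for each. Mean ± SEM of n ≥ 2 independent determinations.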

[6] = test system: Hepatocyte; test: Inhibition of cholesterol synthesis in rat hepatocytes assessed as reduction of [14C]-cholesterol level using [14C]-acetic acid preincubated for 4 hrs before addition of [14C]-acetic acid by liquid scintillation counting; type: functional, cell-based; procedure, shortened: as §1
[7] = target: T1, 3-hydroxy-3-methylglutaryl-coenzyme A reductase (Rattus norvegicus, UniProt P51639); test: Inhibition of HMG-CoA reductase in Sprague-Dawley rat liver microsomes using [14C]HMG-CoA as substrate preincubated for 0.5 hrs before substrate addition measured after 0.75 hrs by beta scintillation counting; parameters: species or system Microsome
T1 sequence (P51639 whole entry): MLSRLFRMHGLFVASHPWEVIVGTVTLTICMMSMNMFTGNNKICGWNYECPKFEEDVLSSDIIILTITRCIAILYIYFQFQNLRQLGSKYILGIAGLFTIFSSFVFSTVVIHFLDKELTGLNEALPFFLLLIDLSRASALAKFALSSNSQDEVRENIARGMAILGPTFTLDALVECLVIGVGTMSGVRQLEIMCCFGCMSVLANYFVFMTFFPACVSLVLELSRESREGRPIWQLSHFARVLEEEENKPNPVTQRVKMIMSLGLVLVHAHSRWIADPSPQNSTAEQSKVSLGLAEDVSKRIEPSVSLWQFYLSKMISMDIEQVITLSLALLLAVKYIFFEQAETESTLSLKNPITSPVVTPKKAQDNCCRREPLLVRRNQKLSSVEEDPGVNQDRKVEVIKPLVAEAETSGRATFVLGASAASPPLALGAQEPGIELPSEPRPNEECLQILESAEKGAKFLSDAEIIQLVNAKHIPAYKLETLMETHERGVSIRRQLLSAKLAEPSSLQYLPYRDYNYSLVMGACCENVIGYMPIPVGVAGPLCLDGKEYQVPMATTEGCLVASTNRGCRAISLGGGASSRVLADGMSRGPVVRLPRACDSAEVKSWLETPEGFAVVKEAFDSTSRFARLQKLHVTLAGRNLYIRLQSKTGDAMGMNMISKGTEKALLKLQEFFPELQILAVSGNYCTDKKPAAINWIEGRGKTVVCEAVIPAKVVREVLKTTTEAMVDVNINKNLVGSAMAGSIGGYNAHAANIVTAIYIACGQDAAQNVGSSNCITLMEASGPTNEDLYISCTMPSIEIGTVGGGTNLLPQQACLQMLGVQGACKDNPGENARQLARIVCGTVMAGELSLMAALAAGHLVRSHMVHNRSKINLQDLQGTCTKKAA
Procedure, shortened: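 Enzyme inhibition was measured in an HMG-CoA reductase preparation from rat microsomes. IC50 is reported as mean ± SEM of n ≥ 2 independent determinations.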

Structure (SMILES)	logD [3]	IC50 [7]	inhibition in vivo at 10 mg/kg [1]	Ratio IC50 [2]	inhibition in vivo at 10 mg/kg [4]	IC50 [5]	IC50 [6]
CC(C)c1c(C(=O)NCc2ccccc2)nc(-c2ccc(F)cc2)n1CC[C@@H](O)C[C@@H](O)CC(=O)[O-].[Na+]	0.64		-7%	10100	-53%		
O=C([O-])C[C@H](O)C[C@H](O)CCn1c(-c2ccc(F)cc2)nc(C(=O)NCc2ccc(F)cc2)c1C1CC1.[Na+]	0.17	3.4 nM	0%	2310		1620 nM	0.7 nM
COc1ccc(CNC(=O)c2nc(-c3ccc(F)cc3)n(CC[C@@H](O)C[C@@H](O)CC(=O)[O-])c2C2CC2)cc1F.[Na+]		3.7 nM	0%	4450	-36%	890 nM	0.2 nM
NC(=O)c1ccc(CNC(=O)c2nc(-c3ccc(F)cc3)n(CC[C@@H](O)C[C@@H](O)CC(=O)[O-])c2C2CC2)cc1.[Na+]	-1.1	7.2 nM	0%	> 250000		> 100000 nM	0.4 nM
COc1ccccc1CNC(=O)c1nc(-c2ccc(F)cc2)n(CC[C@@H](O)C[C@@H](O)CC(=O)[O-])c1C1CC1.[Na+]	0.16	7 nM		107000		10700 nM	0.1 nM
CN(C)S(=O)(=O)c1ccc(CNC(=O)c2nc(-c3ccc(F)cc3)n(CC[C@@H](O)C[C@@H](O)CC(=O)[O-])c2C2CC2)cc1.[Na+]	-0.46	4.9 nM	0%	> 200000		> 100000 nM	0.5 nM
CCCc1c(C(=O)NCc2ccccc2)nc(-c2ccc(F)cc2)n1CC[C@@H](O)C[C@@H](O)CC(=O)O		26 nM					
Cc1ccc(CNC(=O)c2nc(-c3ccc(F)cc3)n(CC[C@@H](O)C[C@@H](O)CC(=O)[O-])c2C2CC2)cc1.[Na+]	0.45	1.7 nM	-36%	1780	-79%	178 nM	0.1 nM
O=C([O-])C[C@H](O)C[C@H](O)CCn1c(-c2ccc(F)cc2)nc(C(=O)NCc2ccc(F)c(F)c2)c1C1CC1.[Na+]		1.2 nM	-8%	5560		2780 nM	0.5 nM
Cc1cccc(CNC(=O)c2nc(-c3ccc(F)cc3)n(CC[C@@H](O)C[C@@H](O)CC(=O)[O-])c2C2CC2)c1.[Na+]	0.47	7.2 nM	-50%	1770	-54%	532 nM	0.3 nM
Cc1ccccc1CNC(=O)c1nc(-c2ccc(F)cc2)n(CC[C@@H](O)C[C@@H](O)CC(=O)[O-])c1C1CC1.[Na+]	0.44	4.9 nM	0%	48500		4850 nM	0.1 nM

The next lines start with results.

logD [3]	IC50 [7]	Structure (SMILES)	inhibition in vivo at 10 mg/kg [1]	Ratio IC50 [2]	inhibition in vivo at 10 mg/kg [4]	IC50 [5]	IC50 [6]
	1.2 nM	O=C([O-])C[C@H](O)C[C@H](O)CCn1c(-c2ccc(F)cc2)nc(C(=O)NCc2ccc(F)cc2F)c1C1CC1.[Na+]		24350	-46%	4870 nM	0.2 nM
0.08	1.5 nM	O=C(O)C[C@H](O)C[C@H](O)CCn1c(-c2ccc(F)cc2)nc(C(=O)NCc2ccccc2F)c1C1CC1	-4%			27200 nM	
0.11	1.2 nM	COc1cccc(CNC(=O)c2nc(-c3ccc(F)cc3)n(CC[C@@H](O)C[C@@H](O)CC(=O)[O-])c2C2CC2)c1.[Na+]	-42%	2960	-53%	538 nM	0.2 nM
0.03	1.4 nM	O=C([O-])C[C@H](O)C[C@H](O)CCn1c(-c2ccc(F)cc2)nc(C(=O)NCc2ccccc2)c1C1CC1.[Na+]		3160	-58%	632 nM	0.2 nM
	94 nM	Cc1c(C(=O)NCc2ccccc2)nc(-c2ccc(F)cc2)n1CC[C@@H](O)C[C@@H](O)CC(=O)O					
	123 nM	CCc1c(C(=O)NCc2ccccc2)nc(-c2ccc(F)cc2)n1CC[C@@H](O)C[C@@H](O)CC(=O)O					
0.02	1.2 nM	COc1ccc(CNC(=O)c2nc(-c3ccc(F)cc3)n(CC[C@@H](O)C[C@@H](O)CC(=O)[O-])c2C2CC2)cc1.[Na+]		32000	-60%	6400 nM	0.2 nM
0.69	4.1 nM	Cc1ccc(CNC(=O)c2nc(-c3ccc(F)cc3)n(CC[C@@H](O)C[C@@H](O)CC(=O)[O-])c2C2CC2)cc1F.[Na+]		2240		224 nM	0.1 nM
